Active and inactive are the calls of the source. The calls are words filed in the database; no cut-off is given here.

Assay [1] in a line: Inhibition of Yersinia PTP. An outline of the steps: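 Recombinant Yop51* enzyme; p-nitrophenyl phosphate at 0.5–4.0 mM in 0.05 M BISTRIS pH 6.5 with 100 mM NaCl, 0.05% Brij-35, 0.6 vol% DMSO, 0.4 mM EDTA and 1 mM DTT. Substrate and inhibitor were preincubated 5 min at 30 °C, then enzyme was added. Initial rates were read as p-nitrophenol A410 (ε 18,300 M⁻¹ cm⁻¹). Ki came from Lineweaver–Burk analysis at several inhibitor levels, reported as mean and standard deviation.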

Assay [2] is described as follows: Selectivity for human recombinant PTPbeta over Yersinia PTP.
The target of assay [3] is Receptor-type tyrosine-protein phosphatase beta (Homo sapiens, UniProt P23467). As to the kind of experiment: Inhibition of human recombinant PTPbeta. An outline of the steps:
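Human recombinant PTPβ; 1 mM p-nitrophenyl phosphate preincubated 5 min at 30 °C with varying inhibitor concentrations in 0.05 M BISTRIS pH 7.0 with 100 mM NaCl, 0.05% Brij-35, 0.8 vol% DMSO and 1 mM diethylenetriamine pentaacetic acid. Enzyme was added to start the reaction and A410 was followed over time. IC50 is the concentration halving activity after 5 min. For competitive inhibition, Ki was taken as ½ IC50 at substrate equal to Km.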

For the next assay, the species on record is Homo sapiens. As to the kind of experiment: Inhibition of human PP1 at 50 uM.

Receptor-type tyrosine-protein phosphatase beta, sequence (P23467 whole entry): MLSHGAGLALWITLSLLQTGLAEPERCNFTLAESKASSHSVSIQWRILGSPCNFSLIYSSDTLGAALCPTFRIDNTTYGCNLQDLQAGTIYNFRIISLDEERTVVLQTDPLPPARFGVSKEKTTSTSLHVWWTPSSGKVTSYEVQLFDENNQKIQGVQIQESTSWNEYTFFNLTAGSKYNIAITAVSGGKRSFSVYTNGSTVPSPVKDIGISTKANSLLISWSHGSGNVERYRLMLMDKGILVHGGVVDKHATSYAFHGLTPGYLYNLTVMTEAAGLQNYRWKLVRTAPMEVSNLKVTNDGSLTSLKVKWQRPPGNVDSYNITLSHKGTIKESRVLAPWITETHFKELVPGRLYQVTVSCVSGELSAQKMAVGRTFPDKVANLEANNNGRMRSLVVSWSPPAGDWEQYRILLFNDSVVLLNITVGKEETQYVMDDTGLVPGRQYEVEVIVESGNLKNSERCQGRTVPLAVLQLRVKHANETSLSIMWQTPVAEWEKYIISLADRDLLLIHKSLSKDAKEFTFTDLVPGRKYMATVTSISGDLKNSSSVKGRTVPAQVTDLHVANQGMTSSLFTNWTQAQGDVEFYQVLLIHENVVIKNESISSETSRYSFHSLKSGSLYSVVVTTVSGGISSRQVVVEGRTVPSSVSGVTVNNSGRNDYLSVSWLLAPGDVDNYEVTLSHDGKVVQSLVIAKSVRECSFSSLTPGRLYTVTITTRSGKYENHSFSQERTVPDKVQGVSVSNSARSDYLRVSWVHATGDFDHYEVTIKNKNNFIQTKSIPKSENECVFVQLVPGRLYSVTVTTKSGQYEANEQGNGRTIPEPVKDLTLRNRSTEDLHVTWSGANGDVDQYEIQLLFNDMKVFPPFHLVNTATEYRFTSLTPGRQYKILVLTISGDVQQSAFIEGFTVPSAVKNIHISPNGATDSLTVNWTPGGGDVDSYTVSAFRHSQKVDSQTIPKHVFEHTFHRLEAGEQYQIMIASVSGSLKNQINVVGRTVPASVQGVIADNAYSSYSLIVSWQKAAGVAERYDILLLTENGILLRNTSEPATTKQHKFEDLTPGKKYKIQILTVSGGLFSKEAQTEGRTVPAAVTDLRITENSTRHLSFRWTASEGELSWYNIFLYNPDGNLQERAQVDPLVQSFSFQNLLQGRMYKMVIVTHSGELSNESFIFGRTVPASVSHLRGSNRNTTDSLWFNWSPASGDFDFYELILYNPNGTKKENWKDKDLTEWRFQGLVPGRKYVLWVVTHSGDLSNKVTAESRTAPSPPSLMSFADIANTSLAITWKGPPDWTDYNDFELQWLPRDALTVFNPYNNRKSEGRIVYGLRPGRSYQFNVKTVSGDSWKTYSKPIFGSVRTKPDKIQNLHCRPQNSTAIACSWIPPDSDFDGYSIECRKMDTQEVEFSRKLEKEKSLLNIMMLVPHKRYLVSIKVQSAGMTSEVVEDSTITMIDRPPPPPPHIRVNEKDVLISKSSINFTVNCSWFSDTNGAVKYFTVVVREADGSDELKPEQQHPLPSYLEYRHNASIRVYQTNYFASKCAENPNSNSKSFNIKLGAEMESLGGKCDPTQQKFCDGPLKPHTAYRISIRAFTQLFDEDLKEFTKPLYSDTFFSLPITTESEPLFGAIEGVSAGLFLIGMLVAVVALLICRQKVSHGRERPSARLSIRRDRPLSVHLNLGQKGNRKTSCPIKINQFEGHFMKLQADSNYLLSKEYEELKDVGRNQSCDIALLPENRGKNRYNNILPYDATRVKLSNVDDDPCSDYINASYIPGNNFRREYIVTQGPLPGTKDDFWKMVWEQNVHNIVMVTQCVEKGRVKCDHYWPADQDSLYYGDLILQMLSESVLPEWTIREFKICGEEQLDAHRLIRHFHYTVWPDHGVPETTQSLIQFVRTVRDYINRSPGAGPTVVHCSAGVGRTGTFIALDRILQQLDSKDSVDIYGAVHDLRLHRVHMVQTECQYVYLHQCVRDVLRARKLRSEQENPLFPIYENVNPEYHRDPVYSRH

In assay [1], `O=P(O)(O)C(c1cc2c(O)c(c1)Cc1cc(C(P(=O)(O)O)P(=O)(O)O)cc(c1O)Cc1cc(C(P(=O)(O)O)P(=O)(O)O)cc(c1O)Cc1cc(C(P(=O)(O)O)P(=O)(O)O)cc(c1O)C2)P(=O)(O)O` gave a Ki of 40 µM.

In the case of `O=P(O)(O)C(c1ccc(O)cc1)P(=O)(O)O`, the affinity in assay [1] corresponds to a Ki of 570 µM.

Take `O=P(O)(O)Cc1cc2c(O)c(c1)Sc1cc(CP(=O)(O)O)cc(c1O)Sc1cc(CP(=O)(O)O)cc(c1O)Sc1cc(CP(=O)(O)O)cc(c1O)S2`: the fold change (FC) in assay [2] was 3. The compound further had a Ki in assay [1] of 0.22 µM. Also, the IC50 in assay [3] is 0.13 µM. In the assay listed under Homo sapiens, the outcome was inactive.

With `CCCOc1c2cccc1Cc1cc(C(P(=O)(O)O)P(=O)(O)O)cc(c1O)Cc1cccc(c1OCCC)Cc1cccc(c1O)C2`, the Ki in assay [1] came to 7.1 µM.

Consider `CCCOc1c2cccc1Cc1cc(C(P(=O)(O)O)P(=O)(O)O)cc(c1O)Cc1cccc(c1OCCC)Cc1cc(C(P(=O)(O)O)P(=O)(O)O)cc(c1O)C2`, for which, in assay [1], affinity was put at a Ki of 1.4 µM. For the same compound, in assay [3], the IC50 turned out to be 32 µM. Also, in the assay filed under Homo sapiens, the result was inactive.

In turn, `O=P(O)(O)Cc1cc2c(O)c(c1)Cc1cc(CP(=O)(O)O)cc(c1O)Cc1cc(CP(=O)(O)O)cc(c1O)Cc1cc(CP(=O)(O)O)cc(c1O)C2` had a Ki in assay [1] of 0.92 µM. In assay [3], the 50% inhibitory concentration (IC50) amounted to 3.8 µM. For the same compound, the result in the assay filed under Homo sapiens was inactive.

Broadly, the Ki is a dissociation constant, usually derived from enzyme kinetics or from competition with a known ligand. Lower therefore signals higher affinity. The term IC50 denotes the concentration at which inhibition is half-maximal.
